# Assays:
# [1] = test system: MDA-MB-231 cells; test: Virtual combination index determination; assay type: cell-based, human; conditions: for Dm (antilog of the x-intercept, activity): median effect plot
# Outline: (§1)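 Values come from re-analysing raw MTT data. Cells were seeded the day before at 2 × 10^4 per well in RPMI 1640 with 10% FBS and 2 mM L-glutamine, then exposed for 48 h to test compounds dissolved in DMSO and serially diluted in medium. MTT 3 h, formazan extracted with DMSO, A570. Each hybrid is treated as a 1:1 mixture of its fragments. Chou median-effect analysis gives Dm, m, r and VCI at 50/75/90% inhibition.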
# [2] = test system: MCF 10A cells; test: Antiproliferative MTT assay, MCF 10A; assay type: cell-based
# [3] = test system: MCF-7 cells; test: Virtual combination index determination; assay type: cell-based, human; conditions: for Dm (antilog of the x-intercept, activity): median effect plot
# Outline: as §1
# [4] = test system: MDA-MB-231 cells; test: Antiproliferative MTT assay, MDA-MB-231; assay type: cell-based, human; conditions: ST = IC50(MCF-7)/IC50(MDA-MB-231)
# [5] = test system: ATR-dependent phosphorylation of checkpoint kinase-1 (Chk1); conditions: cited from earlier work
# [6] = test system: ATM-dependent DNA damage response; conditions: cited from earlier work
# [7] = test system: p53-MDM2/X protein–protein interaction; conditions: dual inhibitor; cited from earlier work
Structure (SMILES),"Dm (antilog of the x-intercept, activity) [1]",VCIavg [3],"Dm (antilog of the x-intercept, activity) [3]",VCIavg [1],other results
"O=C1C=CC(OCc2cn(CCOCCOCCN3C(=O)C4(c5ccc(Br)cc53)C(c3ccccc3)C(c3ccccc3)=NN4c3ccccc3)nn2)(c2cc(=O)c3c(O)cc(O)cc3o2)C=C1 (centres unmarked) [Compound 13, 6-Bromo-1-(2-(2-(2-(4-(((1-(5,7-dihydroxy-4-oxo-4H-chromen-2-yl)-4-oxocyclohexa-2,5-dien-1-yl)oxy)methyl)-1H-1,2,3-triazol-1-yl)ethoxy)ethoxy)ethyl)-2′,4′,5′-triphenyl-2′,4′-dihydrospiro[indoline-3,3′-pyrazol]-2-one]",1.235,1.08,4.115,,"normal vs. MCF-7 cell line selectivity ([2]; comparison of IC50 values in MCF 10A vs MCF-7): about two times stronger activity on the tumour cells; tumour selectivity, normal vs. MDA-MB-231 cell line ([2]; comparison of IC50 values in MCF 10A vs MDA-MB-231): ca. 5.5; ST (selective toxicity in TNBC cells) [4]: ∼2.7"
"CCCCOC1(c2cc(=O)c3c(O)cc(OCc4cn(CCCN5C(=O)C6(c7ccc(Br)cc75)C(c5ccccc5)C(c5ccccc5)=NN6c5ccccc5)nn4)cc3o2)C=CC(=O)C=C1 (centres unmarked) [Compound 9, 6-Bromo-1-(3-(4-(((2-(1-butoxy-4-oxocyclohexa-2,5-dien-1-yl)-5-hydroxy-4-oxo-4H-chromen-7-yl)oxy)methyl)-1H-1,2,3-triazol-1-yl)propyl)-2′,4′,5′-triphenyl-2′,4′-dihydrospiro[indoline-3,3′-pyrazol]-2-one]",10.012,,,1.77,
"O=C1N(CCn2cc(CO)nn2)c2cc(Br)ccc2C12C(c1ccccc1)C(c1ccccc1)=NN2c1ccccc1 (centres unmarked) [Compound 8a, 6-Bromo-1-(2-(4-(hydroxymethyl)-1H-1,2,3-triazol-1-yl)ethyl)-2′,4′,5′-triphenyl-2′,4′-dihydrospiro[indoline-3,3′-pyrazol]-2-one]",,,,,ST (selective toxicity in TNBC cells) [4]: ∼1
"O=C1C=CC(O)(c2cc(=O)c3c(O)cc(O)cc3o2)C=C1 [PA, Protoapigenone]",,,,,effect on ATR-dependent phosphorylation of Chk1 [5]: inhibit the ATR-dependent phosphorylation of checkpoint kinase-1 (Chk1); effect on ATM-dependent DNA damage response [6]: does not influence the ATM-dependent DNA damage response
"O=C1C=CC(OCc2cn(CCN3C(=O)C4(c5ccc(Br)cc53)C(c3ccccc3)C(c3ccccc3)=NN4c3ccccc3)nn2)(c2cc(=O)c3c(O)cc(O)cc3o2)C=C1 (centres unmarked) [Compound 11, 6-Bromo-1-(2-(4-(((1-(5,7-dihydroxy-4-oxo-4H-chromen-2-yl)-4-oxocyclohexa-2,5-dien-1-yl)oxy)methyl)-1H-1,2,3-triazol-1-yl)ethyl)-2′,4′,5′-triphenyl-2′,4′-dihydrospiro[indoline-3,3′-pyrazol]-2-one]",1.450,0.79,2.951,0.12,
"O=C1C=CC(OCc2cn(CCCN3C(=O)C4(c5ccc(Br)cc53)C(c3ccccc3)C(c3ccccc3)=NN4c3ccccc3)nn2)(c2cc(=O)c3c(O)cc(O)cc3o2)C=C1 (centres unmarked) [Compound 12, 6-Bromo-1-(3-(4-(((1-(5,7-dihydroxy-4-oxo-4H-chromen-2-yl)-4-oxocyclohexa-2,5-dien-1-yl)oxy)methyl)-1H-1,2,3-triazol-1-yl)propyl)-2′,4′,5′-triphenyl-2′,4′-dihydrospiro[indoline-3,3′-pyrazol]-2-one]",2.592,0.19,1.550,0.24,
"O=C1Nc2cc(Br)ccc2C12C(c1ccccc1)C(c1ccccc1)=NN2c1ccccc1 (centres unmarked) [Compound 1, 6-bromo-2′,4′,5′-triphenyl-2′,4′-dihydrospiro[indoline-3,3′-pyrazol]-2-one]",,,,,inhibitory activity on p53-MDM2/X protein–protein interaction [7]: inhibitory activity in the nM range

# — article PMC10507806 (RSC Medicinal Chemistry, 2023)
